Experimental data as given in ChEMBL document CHEMBL1149024, “Naturally occurring antiacne agents” (1994).
Values after ≈ are worked out from the molar mass of the structure shown. Active and inactive are the calls of the source. The calls are words filed in the database; no cut-off is given here.

Columns and labels:
Cutibacterium acnes [1] = assay: Antimicrobial activity Propionibacterium acnes ATCC 11827 after 2 days by broth dilution method; assay type: functional; conditions: Cutibacterium acnes, ATCC 11827, 48 h; for MIC: read-out: MIC
Method in brief: (§1)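 Serial twofold dilutions in DMF; 30 µl of each added to 3 ml NYG broth (0.8% nutrient broth, 0.5% yeast extract, 0.1% glucose), then inoculated with 30 µl of a two-day-old culture. Incubated 2 days at 37°; growth read as turbidity (OD 660 nm). MIC is the lowest concentration giving complete growth inhibition, determined at least twice.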

Cutibacterium acnes [2] = assay: Antimicrobial activity Propionibacterium acnes ATCC 11827 up to 200 ug/ml after 2 days by broth dilution method; assay type: functional, organism-based; method in brief: as §1
Cutibacterium acnes [3] = assay: Antimicrobial activity Propionibacterium acnes ATCC 11827 after 2 days by twofold dilution method in presence of 1000 units of lipase; assay type: functional; conditions: ATCC 11827, 48 h

Structure (SMILES) | MIC (Cutibacterium acnes [1]) [µg/mL] | also measured
CC1=CCC2C(C1)C2(C)C (configuration not stated) [CARENE] | 50 (≈ 367 µM) | 
CCCCCCCCCCCCCCCCCCO [CETOSTEARYL ALCOHOL] | > 800 | 
CCCCCCCCCCCCCCCCO [CETYL ALCOHOL] | 0.78 (≈ 3.22 µM) | MBC (Cutibacterium acnes [1]): 1.56 µg/mL (≈ 6.43 µM)
CC(C)CCC[C@@H](C)[C@H]1CC[C@H]2[C@@H]3CC=C4C[C@@H](O)CC[C@]4(C)[C@H]3CC[C@]12C [CHOLESTEROL] | > 800 | 
CC(C)=CCC/C(C)=C/[C@H](O)C/C(C)=C/CC/C(C)=C/CO [CRINITOL] | 25 (≈ 81.6 µM) | 
C=C(C)[C@H]1CC=C(C)CC1 [D-LIMONENE] | 50 (≈ 367 µM) | 
CCCCCCCCC(C)O (configuration not stated) [DECAN-2-OL] | 100 (≈ 632 µM) | 
CCCCCCCCCCO [DECANOL] | 25 (≈ 158 µM) | MBC (Cutibacterium acnes [1]): 50 µg/mL (≈ 316 µM)
CCCCCCCCCCCC(=O)O [DODECANOATE] | 50 (≈ 250 µM) | 
CCCCCCCCCCCCO [DODECANOL] | 3.13 (≈ 16.8 µM) | MBC (Cutibacterium acnes [1]): 6.25 µg/mL (≈ 33.5 µM)
C=CCc1ccc(O)c(OC)c1 [EUGENOL] | 50 (≈ 304 µM) | 
CC(C)=CCC/C(C)=C/CC/C(C)=C/CO [FARNESOL] | 6.25 (≈ 28.1 µM) | 
CC(C)=CCC/C(C)=C/CO [GERANIOL] | 400 (≈ 2590 µM) | 
CCCCCC/C=C\CCCCCCCc1cccc(O)c1C(=O)O [GINGKOLIC ACID] | 0.78 (≈ 2.25 µM) | 
CCCC(O)CC (configuration not stated) [HEXAN-3-OL] | > 800 | 
CC(C)c1cccc(=O)c(O)c1 [HINOKITIOL] | 12.5 (≈ 76.1 µM) | 
c1ccc2[nH]ccc2c1 [INDOLE] | 200 (≈ 1710 µM) | 
C/C=C/c1ccc2c(c1)OCO2 [ISOSAFROLE] | 200 (≈ 1230 µM) | 
C=CC(C)(O)CCC=C(C)C (configuration not stated) [LINALOOL] | 200 (≈ 1300 µM) | 
C=C1[C@H]2CC[C@@H]3[C@H]2C(C)(C)CCC[C@]13C [LONGIFORENE] | 6.25 (≈ 30.6 µM) | 

Structure (SMILES) | MIC (Cutibacterium acnes [1]) [µg/mL] | also measured
CC1CCC(C(C)C)C(O)C1 (configuration not stated) [MENTHOL] | 400 (≈ 2560 µM) | 
C=CCc1ccc(OC)c(OC)c1 [METHYLEUGENOL] | 200 (≈ 1120 µM) | 
CCCCCCCCCCCCCCO [MYRISTYL ALCOHOL] | 1.56 (≈ 7.28 µM) | MBC (Cutibacterium acnes [1]): 1.56 µg/mL (≈ 7.28 µM)
CC(C)c1oc(=O)cc2c1[C@@H](O)[C@H]1OC(=O)[C@@]3(C)[C@@H](O)[C@H]4O[C@H]4[C@@]2(C)[C@@H]13 [NAGILACTONE C] | > 800 | 
CC(C)[C@H]1OC(=O)C=C2C13O[C@@H]3[C@H]1OC(=O)[C@@]3(C)[C@@H](O)CC[C@@]2(C)[C@@H]13 (some centres not stated) [NAGILACTONE E] | > 800 | 
C=CC(C)(O)CC/C=C(\C)CCC=C(C)C (configuration not stated) [NEROLIDOL] | 25 (≈ 112 µM) | 
CCCCCCCCCO [NONANOL] | 100 (≈ 693 µM) | MBC (Cutibacterium acnes [1]): 200 µg/mL (≈ 1390 µM)
CCCCCCCCO [OCTANOL] | 200 (≈ 1540 µM) | 
CCCCCCCCCCCCCCCOC(=O)CCCCCCCCCCC [PENTADECANYLDODECANOATE] |  | Activity (Cutibacterium acnes [2]): inactive; MIC (Cutibacterium acnes [3]): 1.56 µg/mL
CC1(C)CCC[C@]2(C)[C@@H](C=O)C(C=O)=CC[C@@H]12 [POLYGODIAL] | 25 (≈ 107 µM) | 
C=CCc1ccc2c(c1)OCO2 [SAFROLE] | 50 (≈ 308 µM) | 
O=C(O)c1ccccc1O [SALICYLIC ACID] | 400 (≈ 2900 µM) | 
CC1=CCC(O)(C(C)C)CC1 (configuration not stated) [TERPINEOL] | 800 (≈ 5190 µM) | 
CC1=CCC(=C(C)C)CC1 [TERPINOLENE] | 50 (≈ 367 µM) | 
Cc1ccc(C(C)C)c(O)c1 [THYMOL] | 200 (≈ 1330 µM) | 
CC(C)c1c(O)ccc2c1CC[C@H]1C(C)(C)CCC[C@]21C [TOTAROL] | 0.39 (≈ 1.36 µM) | 
C/C=C/c1cc(OC)c(OC)cc1OC [TRANS-ASARONE] | 100 (≈ 480 µM) | 
CCCCCCCCCCCCCO [TRIDECAN-1-OL] | 1.56 (≈ 7.79 µM) | MBC (Cutibacterium acnes [1]): 3.13 µg/mL (≈ 15.6 µM)
CCCCCCCCCCCO [UNDECANOL] | 12.5 (≈ 72.5 µM) | MBC (Cutibacterium acnes [1]): 25 µg/mL (≈ 145 µM)
